Experimental data reported in paper PMC3119707 (Reproduction (Cambridge, England), 2010).
Read-outs that look alike come from different tables or passages of the source.

Tests used:
[1] = biological target: ERK1 (Homo sapiens, UniProt P27361); assay: In vitro kinase profiling, ERK1; assay type: biochemical; details: 1 μM AG1478
[2] = biological target: T1, EGFR (Mus musculus, UniProt Q01279); details: 500 nM AG1478, follicles stimulated with LH; ref Panigone et al. 2008; cited from earlier work
T1 sequence (Q01279 25-1210): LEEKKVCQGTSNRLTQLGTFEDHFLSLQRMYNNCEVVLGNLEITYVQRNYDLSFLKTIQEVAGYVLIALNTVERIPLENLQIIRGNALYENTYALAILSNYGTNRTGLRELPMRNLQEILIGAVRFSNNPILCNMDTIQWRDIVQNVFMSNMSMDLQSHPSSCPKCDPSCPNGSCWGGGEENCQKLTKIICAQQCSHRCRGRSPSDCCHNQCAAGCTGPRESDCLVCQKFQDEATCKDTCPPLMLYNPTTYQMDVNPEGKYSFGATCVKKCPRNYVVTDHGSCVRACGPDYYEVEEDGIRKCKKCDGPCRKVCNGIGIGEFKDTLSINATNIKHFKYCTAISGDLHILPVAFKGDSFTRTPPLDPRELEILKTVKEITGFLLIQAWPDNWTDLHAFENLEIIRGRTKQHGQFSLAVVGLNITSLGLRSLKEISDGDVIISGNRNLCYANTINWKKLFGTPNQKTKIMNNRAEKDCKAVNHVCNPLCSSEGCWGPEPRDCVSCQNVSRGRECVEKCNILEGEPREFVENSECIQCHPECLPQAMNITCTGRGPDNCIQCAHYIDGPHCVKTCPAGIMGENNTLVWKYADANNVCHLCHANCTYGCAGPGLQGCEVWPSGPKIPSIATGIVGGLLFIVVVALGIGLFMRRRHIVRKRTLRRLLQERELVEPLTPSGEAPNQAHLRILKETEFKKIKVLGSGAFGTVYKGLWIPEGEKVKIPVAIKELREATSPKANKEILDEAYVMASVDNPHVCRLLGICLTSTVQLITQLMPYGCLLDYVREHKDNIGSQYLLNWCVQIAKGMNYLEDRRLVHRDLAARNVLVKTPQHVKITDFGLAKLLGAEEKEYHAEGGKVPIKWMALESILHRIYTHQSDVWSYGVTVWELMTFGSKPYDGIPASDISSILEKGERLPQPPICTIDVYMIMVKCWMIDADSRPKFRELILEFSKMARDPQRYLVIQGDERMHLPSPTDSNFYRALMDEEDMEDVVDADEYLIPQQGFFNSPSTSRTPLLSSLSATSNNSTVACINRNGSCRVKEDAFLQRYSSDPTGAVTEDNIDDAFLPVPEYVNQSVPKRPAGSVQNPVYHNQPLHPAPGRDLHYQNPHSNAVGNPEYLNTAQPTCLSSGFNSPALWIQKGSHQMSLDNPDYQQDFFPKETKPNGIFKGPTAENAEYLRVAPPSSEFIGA

[3] = system: gap junctions in mouse ovarian follicles; assay: Gap junction permeability by Alexa Fluor 350 tracer injection; assay type: cell-based; details: for MG/IC fluorescence ratio as percent of the basal level: one hour treatment, LH 350 nM, epiregulin 100 nM
Outline: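 Antral follicles (~320–400 μm) from 23–24-day B6SJLF1 mice, cultured 24–32 h at 37°C, 5% CO2, in phenol-red-free MEMα with FSH and 3 mg/ml BSA; 1 h LH (350 nM) or epiregulin. Follicle-enclosed oocyte microinjected with 2.5 mM Alexa Fluor 350 (326 Da); two-photon imaging 20 min later; mural granulosa/inner cumulus fluorescence ratio; mean ± s.e.m., n = follicles.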

[4] = system: cGMP in mouse ovarian follicles; assay: cGMP ELISA assay in isolated ovarian follicles; assay type: cell-based
Outline: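 Cultured mouse antral follicles (24–32 h, FSH, 3 mg/ml BSA), treated 1 h with LH (350 nM) or epiregulin (100 nM), or 1 h 500 nM test compound then 1 h test compound + LH. 12–20 unfrozen follicles washed in Ca/Mg-free PBS, sonicated in 0.1 M HCl (±1% Triton X-100), heated 95°C 2 min, stored −80°C, assayed by cGMP ELISA. Concentration approximated from 20 nl estimated cellular volume; mean ± s.e.m.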

[5] = system: cGMP in mouse ovarian follicles; details: ref Vaccari et al. 2009, cited from earlier work
[6] = biological target: EGFR kinase; details: read-out: IC50, EGFR kinase activity; in vitro; ref Levitzki & Gazit 1995; cited from earlier work
[7] = system: follicle-enclosed oocytes; assay: Nuclear envelope breakdown; assay type: cell-based, mouse
Outline: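 Meiotic resumption scored by viewing the oocyte nucleus through the follicle wall from above (20X/0.4 NA long working distance objective). Follicles from 23–24-day B6SJLF1 mice were cultured 24–32 h in FSH-containing, serum-free medium (3 mg/ml BSA), 37°C, 5% CO2, checked at 24 h, and only healthy prophase-arrested ones used. LH at 350 nM. Experiments discarded when <70% of LH controls reached NEBD by 5 h.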

[8] = biological target: ERK2 (Homo sapiens, UniProt P28482); assay: In vitro kinase profiling, ERK2; assay type: biochemical; details: 1 μM AG1478
Chain of ERK2 (P28482 whole entry, species assumed): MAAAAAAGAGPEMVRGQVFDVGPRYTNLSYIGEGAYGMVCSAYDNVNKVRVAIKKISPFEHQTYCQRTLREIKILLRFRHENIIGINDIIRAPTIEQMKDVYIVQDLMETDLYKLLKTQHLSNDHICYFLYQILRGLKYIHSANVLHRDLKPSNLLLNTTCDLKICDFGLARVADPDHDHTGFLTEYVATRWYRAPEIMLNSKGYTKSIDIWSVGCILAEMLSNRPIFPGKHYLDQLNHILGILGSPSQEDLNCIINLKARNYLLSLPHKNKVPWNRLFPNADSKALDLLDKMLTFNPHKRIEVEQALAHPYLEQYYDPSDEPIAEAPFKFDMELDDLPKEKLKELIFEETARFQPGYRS

[9] = system: 110 kinases; assay: In vitro kinase profiling panel; assay type: biochemical; details: for percent of activity remaining: 1 μM AG1478
[10] = biological target: T1, EGFR; assay: Immunoblot of EGFR phosphorylation on tyrosine 1068 in follicles; assay type: cell-based; details: 500 nM AG1478, follicles stimulated with LH
[11] = system: follicle-enclosed oocytes; details: U0126; ref Su et al., 2003; Norris et al. 2008; cited from earlier work
[12] = system: gap junctions in mouse ovarian follicles; details: 10 μM U0126; ref Norris et al. 2008; cited from earlier work
[13] = system: MAP kinase; details: 10 μM U0126; ref Norris et al. 2008; cited from earlier work

Chain of ERK1 (P27361 whole entry, species assumed): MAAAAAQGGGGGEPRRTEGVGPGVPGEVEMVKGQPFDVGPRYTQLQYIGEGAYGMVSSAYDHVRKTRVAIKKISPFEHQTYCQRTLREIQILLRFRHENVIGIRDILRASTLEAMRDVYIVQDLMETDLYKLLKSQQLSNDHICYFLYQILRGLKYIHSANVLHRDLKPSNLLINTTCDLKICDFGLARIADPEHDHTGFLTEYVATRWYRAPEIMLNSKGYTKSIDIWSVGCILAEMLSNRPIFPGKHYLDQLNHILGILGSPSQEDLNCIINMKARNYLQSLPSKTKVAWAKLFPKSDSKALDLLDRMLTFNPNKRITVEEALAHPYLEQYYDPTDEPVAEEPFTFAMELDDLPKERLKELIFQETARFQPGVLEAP

COc1cc2ncnc(Nc3cccc(Cl)c3)c2cc1OC [AG1478]
inhibition of ERK1 [1]: not inhibited
effect on LH-induced EGFR phosphorylation on tyrosine 1068 [2]: completely inhibits
gap junction permeability after LH application ([3]; in the presence of 500 nM AG1478): indistinguishable from that in an untreated follicle
cGMP as percent of the basal level ([4]; 1 hour after LH in the presence of 500 nM AG1478): ~ 15%
effect on the cGMP decrease in response to LH ([5]; 500 nM AG1478): completely inhibited
oocytes that had resumed meiosis ([7]; 500 nM AG1478 + LH, observed at 20 hours): ~ 30%
effect on nuclear envelope breakdown in response to LH ([7]; 500 nM AG1478, observed at 6 hours): completely inhibited
inhibition of ERK2 [8]: not inhibited
percent of activity remaining ([9]; seven of the 110 kinases tested): 30-50%
percent of activity remaining ([9]; the other 101 kinases): > 50%
percent of activity remaining ([9]; two of the 110 kinases tested): 10-20%
IC50 ([9]; 101 out of the 110 kinases tested): > 1000 nM
LH-stimulated phosphorylation of the EGFR on tyrosine 1068 [10]: indistinguishable from the basal level without LH

N#CC(=C(/N)Sc1ccccc1N)/C(C#N)=C(/N)Sc1ccccc1N [U0126]
meiotic resumption in response to LH in the presence of inhibitor [11]: causes meiotic resumption
effect on gap junction closure in response to LH [12]: completely inhibits
effect on the cGMP decrease in response to LH ([4]; 10 μM U0126, 1 hour pretreatment then 1 hour U0126 + LH): did not have any inhibitory effect
effect on MAP kinase activation in response to LH [13]: fully inhibit

epiregulin
MG/IC fluorescence ratio as percent of the basal level [3]: 32%
part of the LH-induced follicle cGMP decrease caused by epiregulin ([4]; 100 nM epiregulin, 1 hour, relative to LH): ~ 80%
follicle cGMP concentration ([4]; 1 hour treatment with 100 nM epiregulin): ~ 600 nM
oocytes that underwent nuclear envelope breakdown ([7]; 100 nM epiregulin, by 4 hours): Approximately 90%

luteinizing hormone [LH]
MG/IC fluorescence ratio as percent of the basal level [3]: 9%
cGMP as percent of the basal level ([4]; 1 hour after LH application): ~ 4%
follicle cGMP concentration ([4]; 1 hour after LH application (350 nM), approximate): ~ 100 nM
follicle cGMP concentration ([4]; 5 hours after LH application (350 nM), approximate): ~ 30 nM
cGMP as percent of the basal level ([5]; 1 hour after LH application): 39%
